Experimental findings from publication PMC4367188 (ACS Chemical Neuroscience, 2015) are described below.

Experiment [1] addresses DAT (Mus musculus, UniProt Q61327). As to the kind of experiment: dopamine uptake in mouse forebrain synaptosomes. It counts as biochemical. The following applies: 5 μM ML352. The procedure, abridged:
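Crude P2 synaptosomes from forebrains of male C57BL/6J mice (8–10 weeks), taken after decapitation under urethane. Incubated 10 min at 37 °C in Krebs bicarbonate buffer with 100 nM [3H]dopamine or [3H]serotonin ± test compound. Stopped on ice, rapidly filtered, counted by scintillation. Specific uptake defined with cocaine 1 μM (DAT) or citalopram 1 μM (SERT). Protein by BCA; n = 3.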

For experiment [2], the target named is Opiate δ1 (OP1, DOP) (Homo sapiens, UniProt P41143). As to the kind of experiment: Lead Profiling Screen radioligand binding.
Opiate δ1 (OP1, DOP), sequence (P41143 whole entry): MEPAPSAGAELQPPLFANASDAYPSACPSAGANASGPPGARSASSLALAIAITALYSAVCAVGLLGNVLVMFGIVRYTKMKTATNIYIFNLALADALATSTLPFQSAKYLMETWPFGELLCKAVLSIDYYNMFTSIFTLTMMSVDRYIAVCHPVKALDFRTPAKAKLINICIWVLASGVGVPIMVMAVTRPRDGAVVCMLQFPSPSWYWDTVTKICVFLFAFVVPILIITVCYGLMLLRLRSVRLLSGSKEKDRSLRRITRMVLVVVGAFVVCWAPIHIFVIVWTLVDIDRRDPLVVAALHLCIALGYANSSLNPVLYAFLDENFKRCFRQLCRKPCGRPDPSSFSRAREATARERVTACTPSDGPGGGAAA
Experiment [3] concerns the target Adrenergic β2 (Homo sapiens, UniProt P07550). As to the kind of experiment: Lead Profiling Screen radioligand binding.
Experiment [4] relates to Glutamate, NMDA, Glycine. As to the kind of experiment: Lead Profiling Screen radioligand binding. The following applies: 10 μM ML352.
Experiment [5] concerns Sodium Channel, Site 2. As to the kind of experiment: Lead Profiling Screen radioligand binding. Conditions: 10 μM ML352.
The target of experiment [6] is P450 1A2 (Homo sapiens, UniProt P05177). As to the kind of experiment: cytochrome P450 inhibition. It counts as in vitro ADME.
P450 1A2, sequence (P05177 whole entry): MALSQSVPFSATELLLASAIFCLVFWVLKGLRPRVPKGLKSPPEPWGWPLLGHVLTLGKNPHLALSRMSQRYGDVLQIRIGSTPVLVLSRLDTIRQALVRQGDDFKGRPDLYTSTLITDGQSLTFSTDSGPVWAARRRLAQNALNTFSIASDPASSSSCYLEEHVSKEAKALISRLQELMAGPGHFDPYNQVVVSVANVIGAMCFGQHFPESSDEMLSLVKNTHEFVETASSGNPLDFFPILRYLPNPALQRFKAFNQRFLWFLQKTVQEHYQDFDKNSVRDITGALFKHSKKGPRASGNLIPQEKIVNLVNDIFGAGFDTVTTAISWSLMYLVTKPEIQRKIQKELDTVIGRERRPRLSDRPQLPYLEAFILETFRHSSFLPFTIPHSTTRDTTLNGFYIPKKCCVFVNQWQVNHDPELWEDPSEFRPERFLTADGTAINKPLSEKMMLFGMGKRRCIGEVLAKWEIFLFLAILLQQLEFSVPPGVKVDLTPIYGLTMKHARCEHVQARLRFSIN

Usually inhibition stands for the drop in the measured response relative to a control, in per cent. What is called % inhibition is how much of the control response was suppressed. A higher % inhibition goes with a strong effect. By IC50 is commonly meant the concentration that inhibits the measured activity by half. Low values mean higher potency, high ones lower potency.

DAT, sequence (Q61327 whole entry): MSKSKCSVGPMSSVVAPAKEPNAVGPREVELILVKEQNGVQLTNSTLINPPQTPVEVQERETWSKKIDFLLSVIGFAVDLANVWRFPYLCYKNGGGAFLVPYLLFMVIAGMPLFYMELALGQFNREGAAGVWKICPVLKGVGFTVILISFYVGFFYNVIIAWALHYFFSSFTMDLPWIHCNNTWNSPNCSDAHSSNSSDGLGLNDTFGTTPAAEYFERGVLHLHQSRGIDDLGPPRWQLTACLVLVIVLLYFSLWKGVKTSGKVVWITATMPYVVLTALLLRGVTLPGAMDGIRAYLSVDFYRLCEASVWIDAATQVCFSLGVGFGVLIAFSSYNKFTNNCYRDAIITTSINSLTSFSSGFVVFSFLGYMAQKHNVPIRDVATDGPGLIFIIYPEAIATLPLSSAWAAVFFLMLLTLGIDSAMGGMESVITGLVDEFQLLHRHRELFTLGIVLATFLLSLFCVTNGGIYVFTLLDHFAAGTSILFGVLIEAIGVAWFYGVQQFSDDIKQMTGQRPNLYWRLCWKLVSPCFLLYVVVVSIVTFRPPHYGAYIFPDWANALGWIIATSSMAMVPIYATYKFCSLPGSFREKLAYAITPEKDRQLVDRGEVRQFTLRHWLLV
Adrenergic β2, sequence (P07550 whole entry): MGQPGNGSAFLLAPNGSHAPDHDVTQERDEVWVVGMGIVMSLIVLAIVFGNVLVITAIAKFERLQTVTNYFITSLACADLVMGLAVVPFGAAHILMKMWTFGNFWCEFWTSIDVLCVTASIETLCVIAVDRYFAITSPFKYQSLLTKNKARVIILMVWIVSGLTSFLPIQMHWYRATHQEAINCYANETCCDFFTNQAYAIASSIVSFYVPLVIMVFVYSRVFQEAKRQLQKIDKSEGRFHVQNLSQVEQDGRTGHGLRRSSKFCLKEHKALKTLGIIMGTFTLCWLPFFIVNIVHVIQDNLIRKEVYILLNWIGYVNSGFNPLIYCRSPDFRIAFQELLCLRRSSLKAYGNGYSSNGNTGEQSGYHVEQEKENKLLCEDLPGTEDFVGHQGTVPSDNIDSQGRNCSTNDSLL

`COc1ccc(C(=O)NCc2cc(C(C)C)no2)cc1OC1CCN(C)CC1` [ML352, N-((3-isopropylisoxazol-5-yl)methyl)-4-methoxy-3-((1-methylpiperidin-4-yl)oxy)benzamide]: in experiment [1], the “inhibition of DAT” value was “fails to inhibit”. Moreover, the results for the inhibition at 10 µM in experiment [2] and in experiment [3] were -2% and 43%, respectively. Moreover, the “% inhibition” value was found to be 4% in experiment [4] and 20% in experiment [5]. This compound also registered an IC50 in experiment [6] of more than 30 µM.
